Measurements taken from ChEMBL document CHEMBL4765452, “Discovery of (E)-N-(4-methyl-5-(3-(2-(pyridin-2-yl)vinyl)-1H-indazol-6-yl)thiazol-2-yl)-2-(4-methylpiperazin-1-yl)acetamide (IHMT-TRK-284) as a novel orally available type II TRK kinase inhibitor capable of overcoming multiple resistant mutants” (Eur J Med Chem, 2020).
Active and inactive are the calls of the source. No cut-off for these calls is given here.

How the values were obtained:
BaF3 [1] = assay: Antitumor activity against mouse BAF3 cells harboring TEL fused TRKC allografted in nude mouse assessed as tumor growth inhibition administered orally once daily for 10 days; format: functional, cell-based; conditions: dose 40-80 mg/kg/day, time 10.0 day
Method in brief: (§1)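 Nu/nu mice given 1 million BaF3 cells (TEL-TRKA, TEL-TRKB, TEL-TRKC, LMNA-TRKA-F589L or LMNA-TRKA-G667S) in DMEM, 1:1 with matrigel, injected subcutaneously into the right flank; oral gavage began at 200–400 mm³, 5 mice per group, compound in 0.5% methylcellulose/0.4% Tween 80 in ddH₂O, 10 days; tumor volume [(W²×L)/2] and body weight recorded daily; TGI versus vehicle.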

[2] = Antitumor activity against human […] cells xenografted in nude mouse assessed as tumor growth inhibition at 80 mg/kg, po administered once daily for 10 days relative to control; format: functional; conditions: KM12-Luc, 240 h, time 10 day, read-out: TGI
Method in brief: (§2)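 Nu/nu mice given 5 million KM-12-LUC cells in DMEM, 1:1 with matrigel, injected subcutaneously into the right flank; oral gavage started at tumor size 150–200 mm³, 5 mice per group, compound in 0.5% methylcellulose/0.4% Tween 80 in ddH₂O; body weight and tumor volume [(W²×L)/2] measured daily; TGI versus vehicle.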

[3] = target: T1, High affinity nerve growth factor receptor (Homo sapiens, UniProt P04629); assay: Inhibition of TRKA in human KM-12-LUC cells assessed as reduction in ERK1/2 phosphorylation at T202/Y204 residues after 2 hrs by Western blot analysis; format: cell-based, KM12-Luc
Method in brief: (§3)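 KM-12-LUC (TPM3-TRKA fused colon cancer cells) grown in RPMI 1640 with 10% FBS and 1% penicillin/streptomycin at 37 °C under 5% CO2. Serially diluted compound added for 2 h. Lysates western blotted for phospho-AKT (T308/S473) and phospho-ERK1/2 (T202/Y204).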
Target sequence in this assay (P04629 whole entry, the tested form may be a part): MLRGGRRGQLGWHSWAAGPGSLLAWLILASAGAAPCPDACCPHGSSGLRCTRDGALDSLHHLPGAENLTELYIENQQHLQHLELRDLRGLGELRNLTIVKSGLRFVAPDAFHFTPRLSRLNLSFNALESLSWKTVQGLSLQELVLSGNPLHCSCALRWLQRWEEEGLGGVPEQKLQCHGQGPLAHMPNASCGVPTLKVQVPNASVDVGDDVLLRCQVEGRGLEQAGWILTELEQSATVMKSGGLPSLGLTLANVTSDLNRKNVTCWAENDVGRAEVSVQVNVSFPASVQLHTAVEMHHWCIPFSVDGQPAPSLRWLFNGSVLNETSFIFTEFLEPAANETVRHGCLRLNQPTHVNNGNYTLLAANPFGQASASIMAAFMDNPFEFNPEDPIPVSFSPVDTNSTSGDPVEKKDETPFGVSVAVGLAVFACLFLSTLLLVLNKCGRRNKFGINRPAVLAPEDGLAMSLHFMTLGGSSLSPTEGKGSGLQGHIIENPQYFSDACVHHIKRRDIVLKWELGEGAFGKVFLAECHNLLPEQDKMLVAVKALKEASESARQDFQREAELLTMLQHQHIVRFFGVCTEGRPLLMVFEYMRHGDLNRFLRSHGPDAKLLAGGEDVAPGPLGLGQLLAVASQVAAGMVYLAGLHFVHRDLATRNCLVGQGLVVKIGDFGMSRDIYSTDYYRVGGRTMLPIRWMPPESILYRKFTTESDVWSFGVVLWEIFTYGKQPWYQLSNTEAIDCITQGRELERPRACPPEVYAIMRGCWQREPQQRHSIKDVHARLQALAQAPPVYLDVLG

[4] = AUC (0 to t) in Beagle dog at 1 mg/kg, iv; format: ADME, organism-based, Canis lupus familiaris; parameters: dose 1 mg/kg; conditions: in vivo
Method in brief: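 Intravenous and oral arms were run in parallel in each species (mice, Sprague Dawley rats, beagle dogs). Exposure is reported as AUC0-t in ng/mL·h.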

[5] = Toxicity in mouse xenografted with mouse BAF3 cells harboring TEL fused TRKB assessed as effect on body weight at 40 to 80 mg/kg, po administered once daily for 10 days; format: organism-based; conditions: in vivo, 240 h, dose 40-80 mg/kg/day, time 10 day
Method in brief: (§4)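 nu/nu mice were given subcutaneous right-flank implants in 1:1 DMEM/matrigel: 1 million BaF3 fusion cells or 5 million KM-12-LUC cells. Oral gavage started at 150–200 mm3 (xenograft) or 200–400 mm3 (allograft). Dosing used 40 or 80 mg/kg in HKI vehicle (0.5% methylcellulose/0.4% Tween 80 in ddH2O), with 5 mice per group. Body weight was recorded daily and behaviour observed.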

[6] = target: T1, High affinity nerve growth factor receptor; assay: Inhibition of TRKA in human KM-12-LUC cells assessed as reduction in AKT phosphorylation at S473 residue after 2 hrs by Western blot analysis; format: cell-based, KM12-Luc; method in brief: as §3
Target sequence in this assay (P04629 whole entry, the tested form may be a part): as above

[7] = Apparent volume of distribution in mouse at 10 mg/kg, po; format: ADME, organism-based; conditions: in vivo
[8] = target: T2, BDNF/NT-3 growth factors receptor (Homo sapiens, UniProt Q16620); assay: Inhibition of TEL fused wild type TRKB (unknown origin) transfected in mouse BaF3 cells assessed as reduction in phosphorylation at Y515 residue after 2 hrs by Western blot analysis; format: cell-based
Method in brief: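 Isogenic BaF3 lines, made in-house, grown in RPMI 1640 with 10% FBS and 1% penicillin/streptomycin at 37 °C under 5% CO2. Serially diluted compound added for 2 h. Cells collected and lysed, and lysates analysed by western blotting for phospho-TRK. EC50 derived from the blots.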
Target sequence in this assay (Q16620 whole entry, the tested form may be a part): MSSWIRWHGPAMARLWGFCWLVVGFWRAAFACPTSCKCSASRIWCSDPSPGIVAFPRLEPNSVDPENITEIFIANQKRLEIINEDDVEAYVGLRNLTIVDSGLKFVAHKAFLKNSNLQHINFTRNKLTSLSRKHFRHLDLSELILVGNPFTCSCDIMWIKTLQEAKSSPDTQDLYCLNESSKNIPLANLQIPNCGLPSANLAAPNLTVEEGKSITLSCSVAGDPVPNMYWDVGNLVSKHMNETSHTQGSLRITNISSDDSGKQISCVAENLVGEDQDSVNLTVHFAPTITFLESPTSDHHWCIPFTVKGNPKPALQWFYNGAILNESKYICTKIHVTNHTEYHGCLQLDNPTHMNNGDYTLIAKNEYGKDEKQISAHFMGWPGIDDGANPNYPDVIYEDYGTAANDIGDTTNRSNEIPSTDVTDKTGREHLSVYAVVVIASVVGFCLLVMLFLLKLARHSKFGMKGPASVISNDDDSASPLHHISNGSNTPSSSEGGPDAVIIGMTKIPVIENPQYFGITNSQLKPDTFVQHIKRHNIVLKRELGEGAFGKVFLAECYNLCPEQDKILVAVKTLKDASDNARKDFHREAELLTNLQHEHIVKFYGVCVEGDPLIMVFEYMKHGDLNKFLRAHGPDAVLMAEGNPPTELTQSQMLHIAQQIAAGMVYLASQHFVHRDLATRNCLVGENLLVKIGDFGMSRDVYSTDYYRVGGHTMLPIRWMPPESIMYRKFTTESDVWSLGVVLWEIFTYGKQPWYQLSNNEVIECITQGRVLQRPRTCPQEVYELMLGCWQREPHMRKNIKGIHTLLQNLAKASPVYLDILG

[9] = target: T1, High affinity nerve growth factor receptor; assay: Inhibition of wild type TEL fused TRKA (unknown origin) transfected in mouse BAF3 cells assessed as growth inhibition after 72 hrs by CCK8 assay; format: cell-based
Target sequence in this assay (P04629 33-796 limits assumed): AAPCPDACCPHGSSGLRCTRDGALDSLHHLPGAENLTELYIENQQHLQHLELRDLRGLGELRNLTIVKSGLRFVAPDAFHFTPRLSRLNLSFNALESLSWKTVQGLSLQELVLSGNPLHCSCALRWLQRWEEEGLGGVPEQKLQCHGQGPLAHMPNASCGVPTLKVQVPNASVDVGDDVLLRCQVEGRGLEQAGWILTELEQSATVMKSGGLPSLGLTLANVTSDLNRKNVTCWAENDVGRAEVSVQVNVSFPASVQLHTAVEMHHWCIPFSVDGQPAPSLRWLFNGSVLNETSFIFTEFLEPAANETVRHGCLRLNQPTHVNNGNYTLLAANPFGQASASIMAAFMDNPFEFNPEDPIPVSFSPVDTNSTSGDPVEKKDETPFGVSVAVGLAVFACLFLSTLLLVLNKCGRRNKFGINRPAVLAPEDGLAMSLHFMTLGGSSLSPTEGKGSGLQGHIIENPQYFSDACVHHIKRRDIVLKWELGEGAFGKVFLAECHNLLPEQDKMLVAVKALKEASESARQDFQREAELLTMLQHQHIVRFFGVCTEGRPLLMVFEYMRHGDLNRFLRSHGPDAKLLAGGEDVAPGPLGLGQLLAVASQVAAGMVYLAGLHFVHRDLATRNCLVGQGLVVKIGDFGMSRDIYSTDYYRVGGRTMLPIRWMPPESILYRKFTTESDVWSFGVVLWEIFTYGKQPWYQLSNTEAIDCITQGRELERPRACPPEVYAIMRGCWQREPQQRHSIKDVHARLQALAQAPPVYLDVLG

[10] = Half life in mouse at 10 mg/kg, po; format: ADME, organism-based; conditions: in vivo
[11] = target: T1, High affinity nerve growth factor receptor; assay: Inhibition of TRKA in human KM-12-LUC cells assessed as reduction in TRKA phosphorylation at Y490 residue at 0.01 uM after 2 hrs by Western blot analysis; format: cell-based; conditions: KM12-Luc
Method in brief: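 KM-12-LUC cells cultured in RPMI 1640 with 10% FBS and 1% penicillin/streptomycin. Serially diluted compound applied for 2 h. Cells collected and lysed, and lysates analysed by western blotting for phospho-TRKA Y490, AKT T308/S473 and ERK1/2 T202/Y204.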
Target sequence in this assay (P04629 33-796 limits assumed): as above

[12] = Apparent clearance in Sprague-Dawley rat at 10 mg/kg, po; format: ADME, organism-based; conditions: in vivo, read-out: CLz/F (converted)
[13] = Inhibition of LMNA fused TRKA F589L mutant (unknown origin) transfected in mouse BaF3 cells assessed as reduction in phosphorylation at Y490 residue after 2 hrs by Western blot analysis; conditions: Homo sapiens, BaF3, 2 h
BaF3 [14] = assay: Antitumor activity against mouse BAF3 cells harboring LMNA fused TRKA-F589L mutant allografted in nude mouse assessed as tumor growth inhibition at 40 mg/kg, po administered once daily for 10 days relative to control; format: functional; conditions: 240 h, time 10 day, read-out: TGI; method in brief: as §1
[15] = Toxicity in mouse xenografted with mouse BAF3 cells harboring TEL fused TRKA assessed as effect on body weight at 40 to 80 mg/kg, po administered once daily for 10 days; format: organism-based; conditions: in vivo, 240 h, dose 40-80 mg/kg/day, time 10 day; method in brief: as §4
[16] = Cmax in Beagle dog at 5 mg/kg, po; format: ADME, organism-based, Canis lupus familiaris; parameters: route oral, dose 5 mg/kg; conditions: in vivo
BaF3 [17] = assay: Antitumor activity against mouse BAF3 cells harboring TEL fused TRKB allografted in nude mouse assessed as tumor growth inhibition at 80 mg/kg, po administered once daily for 10 days relative to control; format: functional; conditions: 240 h, time 10 day, read-out: TGI; method in brief: as §1
[18] = Toxicity in mouse xenografted with mouse BAF3 cells harboring […] TRKA-G667S mutant assessed as effect on body weight at 40 to 80 mg/kg, po administered twice daily for 10 days; format: organism-based; conditions: in vivo, 240 h, dose 40-80 mg/kg, time 10 day; method in brief: as §4
[19] = target: T2, BDNF/NT-3 growth factors receptor; assay: Inhibition of human TRKB assessed as remaining enzyme activity at 1 uM by Kinomescan method relative to control
Target sequence in this assay (Q16620 32-822 limits assumed): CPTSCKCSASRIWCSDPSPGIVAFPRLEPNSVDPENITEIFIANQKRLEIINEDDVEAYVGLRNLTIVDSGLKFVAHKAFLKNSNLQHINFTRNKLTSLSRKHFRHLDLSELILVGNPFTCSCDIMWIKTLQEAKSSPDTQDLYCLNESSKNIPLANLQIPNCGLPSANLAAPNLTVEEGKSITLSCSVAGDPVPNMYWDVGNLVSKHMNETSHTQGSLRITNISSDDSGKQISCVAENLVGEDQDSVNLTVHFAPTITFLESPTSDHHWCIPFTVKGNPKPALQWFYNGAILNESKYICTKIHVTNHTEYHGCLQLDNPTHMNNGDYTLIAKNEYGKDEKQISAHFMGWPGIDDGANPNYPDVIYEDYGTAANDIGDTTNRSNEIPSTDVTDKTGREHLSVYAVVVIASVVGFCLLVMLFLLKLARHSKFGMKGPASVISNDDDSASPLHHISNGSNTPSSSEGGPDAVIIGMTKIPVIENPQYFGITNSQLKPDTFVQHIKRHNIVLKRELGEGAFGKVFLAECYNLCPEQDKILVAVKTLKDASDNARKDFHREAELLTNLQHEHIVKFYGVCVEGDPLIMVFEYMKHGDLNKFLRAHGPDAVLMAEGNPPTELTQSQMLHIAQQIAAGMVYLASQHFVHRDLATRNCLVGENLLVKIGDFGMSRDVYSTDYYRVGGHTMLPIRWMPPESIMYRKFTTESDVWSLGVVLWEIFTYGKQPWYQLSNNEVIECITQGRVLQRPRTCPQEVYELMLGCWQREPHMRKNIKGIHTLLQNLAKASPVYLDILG

[20] = target: VEGFR2 (vascular endothelial growth factor receptor 2), wild type, TEL fusion (Homo sapiens, UniProt P35968); assay: Inhibition of wild type TEL fused VEGFR2 (unknown origin) transfected in mouse BAF3 cells assessed as growth inhibition after 72 hrs by CCK8 assay; format: cell-based; conditions: mouse BaF3 cells transfected with wild type TEL-fused VEGFR2
KM12-Luc [21] = assay: Induction of cell cycle arrest in human KM-12-LUC cells assessed as accumulation at G0/G1 phase at 0.01 to 10 uM after 24 hrs by PI/RNase staining based flow cytometric analysis; format: functional; conditions: dose 0.01-10 µM
Method in brief: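 KM-12-LUC cells treated with DMSO or serially diluted compound. Cells fixed in cold 70% ethanol overnight at −20 °C, then stained with PI/RNase buffer. Cell cycle distribution measured by flow cytometry.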

KM12-Luc [22] = assay: Antitumor activity against human […] cells xenografted in nude mouse assessed as tumor growth inhibition administered orally once daily for 10 days relative to control; format: functional, cell-based; conditions: dose 40-80 mg/kg/day, time 10.0 day; method in brief: as §2
[23] = Inhibition of LMNA fused TRKA G667S mutant (unknown origin) transfected in mouse BaF3 cells assessed as reduction in phosphorylation at Y490 residue after 2 hrs by Western blot analysis; conditions: Homo sapiens, BaF3, 2 h

Sequence of VEGFR2 (vascular endothelial growth factor receptor 2), wild type, TEL fusion (P35968 whole entry, the tested form may be a part): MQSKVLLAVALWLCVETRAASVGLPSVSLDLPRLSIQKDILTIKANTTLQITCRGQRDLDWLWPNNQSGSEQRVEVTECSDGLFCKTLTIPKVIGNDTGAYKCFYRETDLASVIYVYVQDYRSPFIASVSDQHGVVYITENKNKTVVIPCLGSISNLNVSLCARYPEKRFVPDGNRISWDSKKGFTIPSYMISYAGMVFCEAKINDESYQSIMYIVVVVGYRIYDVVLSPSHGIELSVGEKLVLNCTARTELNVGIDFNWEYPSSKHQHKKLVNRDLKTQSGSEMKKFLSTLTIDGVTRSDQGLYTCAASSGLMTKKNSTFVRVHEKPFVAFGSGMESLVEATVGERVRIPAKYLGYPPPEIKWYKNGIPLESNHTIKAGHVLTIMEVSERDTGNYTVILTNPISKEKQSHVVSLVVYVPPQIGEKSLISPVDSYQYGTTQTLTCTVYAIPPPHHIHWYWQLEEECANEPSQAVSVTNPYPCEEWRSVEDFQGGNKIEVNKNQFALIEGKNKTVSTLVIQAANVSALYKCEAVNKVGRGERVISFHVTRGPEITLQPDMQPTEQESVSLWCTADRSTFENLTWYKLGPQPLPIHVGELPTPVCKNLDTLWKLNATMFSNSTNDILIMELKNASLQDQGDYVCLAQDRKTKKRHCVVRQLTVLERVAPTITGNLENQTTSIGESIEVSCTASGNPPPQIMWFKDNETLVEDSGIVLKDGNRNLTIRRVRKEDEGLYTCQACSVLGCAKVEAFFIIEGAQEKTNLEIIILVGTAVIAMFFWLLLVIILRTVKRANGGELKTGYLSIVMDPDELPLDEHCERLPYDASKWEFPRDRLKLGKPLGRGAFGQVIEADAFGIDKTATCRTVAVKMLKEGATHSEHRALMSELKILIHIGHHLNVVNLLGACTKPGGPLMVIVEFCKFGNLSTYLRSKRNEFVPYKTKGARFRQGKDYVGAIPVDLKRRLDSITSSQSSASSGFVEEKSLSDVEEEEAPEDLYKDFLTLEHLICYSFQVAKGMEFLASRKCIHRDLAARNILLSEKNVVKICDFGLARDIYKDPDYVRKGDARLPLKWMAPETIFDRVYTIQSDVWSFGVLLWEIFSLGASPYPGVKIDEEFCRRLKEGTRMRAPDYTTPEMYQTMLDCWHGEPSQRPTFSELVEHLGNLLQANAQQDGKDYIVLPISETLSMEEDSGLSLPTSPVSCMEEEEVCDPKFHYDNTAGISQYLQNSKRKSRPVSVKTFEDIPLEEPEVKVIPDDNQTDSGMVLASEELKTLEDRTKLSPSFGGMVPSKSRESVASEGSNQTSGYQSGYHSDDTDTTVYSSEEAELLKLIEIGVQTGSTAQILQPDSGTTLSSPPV

Cc1nc(NC(=O)CN2CCN(C)CC2)sc1-c1ccc2c(/C=C/c3ccccn3)n[nH]c2c1
Activity (BaF3 [1]): Dose-dependent effect | inhibition in vivo at 80 mg/kg/day [2]: 94.7% | EC50 [3]: < 30 nM | AUC(0-t) [4]: 323 ng·h/mL | Activity [5]: Non-Toxic | EC50 [6]: < 30 nM | Vz [7]: 31567 mL/kg | EC50 [8]: 69 nM | GI50 [9]: 8.5 nM | t1/2 [10]: 3.4 h | inhibition [11]: Active | CL/F [12]: 170 mL/min/kg | EC50 [13]: 21 nM | inhibition in vivo at 40 mg/kg/day (BaF3 [14]): 80% | Activity [15]: Non-Toxic | Cmax [16]: 131 ng/mL | inhibition in vivo at 80 mg/kg/day (BaF3 [17]): 92.7% | Activity [18]: Non-Toxic | Activity [19]: 0.05% | GI50 at 72 h [20]: 1180 nM | Activity (KM12-Luc [21]): Active | Activity (KM12-Luc [22]): Dose-dependent effect | EC50 [23]: 74 nM
